The source made the active and inactive calls. No cut-off for these calls is given here.

These results are taken from ChEMBL document CHEMBL3797143, “Novel S1P1 receptor agonists - Part 5: From amino-to alkoxy-pyridines” (Eur J Med Chem, 2016).

For series [1], the system named is Rattus norvegicus. The series is described as follows: Time duration of maximum lymphocyte count reduction in Wistar rat at 10 mg/kg administered via oral gavage. In kind it is functional. In short, it runs like this:
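Duration of action is the latest sampling time at which maximal lymphocyte-count reduction was still seen. Male Wistar rats received 10 mg/kg orally, and blood lymphocytes were counted before dosing and at 3, 6 and 24 h (later times in some cases). Mean of 6-8 animals.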

Series [2] deals with Sphingosine 1-phosphate receptor 1 (Homo sapiens, UniProt P21453). The series is described as follows: Agonist activity at human recombinant S1PR1 expressed in CHO cell membranes incubated for 30 mins by [35S]GTPgammaS binding assay in presence of GDP. In kind it is functional. In short, it runs like this: (§1)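 Membranes from CHO cells expressing recombinant human S1P1 or S1P3. Compounds were preincubated with membranes for 30 min at room temperature. Reaction stopped by filtration, membrane-bound 35S-GTPγS counted. Geometric mean of ≥3 independent runs.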
A general note: GTPγS is a poorly hydrolysed GTP analogue; its binding reports G protein activation.

The target in series [3] is Sphingosine 1-phosphate receptor 3 (Homo sapiens, UniProt Q99500). The series is described as follows: Agonist activity at human recombinant S1PR3 expressed in CHO cell membranes incubated for 30 mins by [35S]GTPgammaS binding assay in presence of GDP. In kind it is functional. In short, it runs like this: as §1
Series [4] has as its system Rattus norvegicus. Description: Decrease in peripheral blood lymphocyte count in Wistar rat at 10 mg/kg administered via oral gavage measured after 3 hrs. Further details: scale not given: the % may be the effect or the level left. In kind it is functional. The method, boiled down:
(§2)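 Male Wistar rats (RccHan:WIST) were given 10 mg/kg orally by gavage in vehicle containing 5% DMSO. Blood drawn by sublingual vein puncture under isoflurane before dosing and at the listed times after dosing. Lymphocytes counted on a haematology analyser. Results are % change from baseline, mean of 6-8 animals.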

Series [5] deals with Rattus norvegicus. The series is described as follows: Decrease in peripheral blood lymphocyte count in Wistar rat at 10 mg/kg administered via oral gavage measured after 6 hrs. In kind it is functional. Set-up: scale not given: the % may be the effect or the level left. In short, it runs like this:
as §2

The test system of series [6] is Rattus norvegicus. The series is described as follows: Decrease in peripheral blood lymphocyte count in Wistar rat at 10 mg/kg administered via oral gavage measured after 24 hrs. In kind it is functional. Set-up: scale not given: the % may be the effect or the level left. In short, it runs like this: as §2
Series [7] has as its system Rattus norvegicus. The series is described as follows: Decrease in peripheral blood lymphocyte count in Wistar rat at 10 mg/kg administered via oral gavage measured after 96 hrs. In kind it is functional. Further details: scale not given: the % may be the effect or the level left. The method, boiled down:
as §2

In series [8] the test system is Rattus norvegicus. Description: Decrease in peripheral blood lymphocyte count in Wistar rat at 10 mg/kg administered via oral gavage measured after 144 hrs. In kind it is functional. Further details: scale not given: the % may be the effect or the level left. The method, boiled down:
as §2

Series [9] deals with Rattus norvegicus. Description: Decrease in peripheral blood lymphocyte count in Wistar rat at 10 mg/kg administered via oral gavage measured after 72 hrs. In kind it is functional. In short, it runs like this: as §2
A short description of series [10]: Half life in Wistar rat at 10 mg/kg administered via oral gavage by LC-MS/MS analysis. In kind it is ADME, organism-based. The conditions noted are these: in vivo. In short, it runs like this: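 Oral half-life was calculated from plasma concentrations measured in the lymphocyte-count study, in which male Wistar rats received 10 mg/kg orally. Plasma was prepared from EDTA blood by centrifugation at 3000 g for 10 min at 4 °C.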

Series [11] is described as follows: Phototoxicity in Balb/c mouse 3T3 clone A31 cells assessed as AUC of UV spectra between 310 and 350 nm normalized to compound concentration at 0.05 to 100 uM preincubated for 1 hr followed by UVA irradiation measured after 24 hrs by neutral red uptake assay relative to control. In kind it is functional.
The nature of series [12]: Phototoxicity in Balb/c mouse 3T3 clone A31 cells assessed as inhibition of cell viability measured as photo irritancy factor at 0.05 to 100 uM preincubated for 1 hr followed by UVA irradiation measured after 24 hrs by neutral red uptake assay relative to control. In kind it is functional.
The nature of series [13]: Plasma concentration in Wistar rat at 10 mg/kg administered via oral gavage measured after 3 hrs by LC-MS/MS analysis. In kind it is ADME, organism-based. In short, it runs like this:
(§3)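 Male Wistar rats received 10 mg/kg orally by gavage. Blood was drawn at the listed times into EDTA tubes, and plasma was prepared by centrifugation at 3000 g for 10 min at 4 °C. Limit of quantification 3 nM.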

A short description of series [14]: Plasma concentration in Wistar rat at 10 mg/kg administered via oral gavage measured after 6 hrs by LC-MS/MS analysis. In kind it is ADME, organism-based. In short, it runs like this: as §3
The nature of series [15]: Plasma concentration in Wistar rat at 10 mg/kg administered via oral gavage measured after 24 hrs by LC-MS/MS analysis. In kind it is ADME, organism-based. In short, it runs like this: as §3
Series [16] can be described thus: Plasma concentration in Wistar rat at 10 mg/kg administered via oral gavage measured after 72 hrs by LC-MS/MS analysis. In kind it is ADME, organism-based. In short, it runs like this:
as §3

Series [17] can be described thus: Plasma concentration in Wistar rat at 10 mg/kg administered via oral gavage measured after 144 hrs by LC-MS/MS analysis. In kind it is ADME, organism-based. The method, boiled down:
as §3

The nature of series [18]: Plasma concentration in Wistar rat at 10 mg/kg administered via oral gavage measured after 96 hrs by LC-MS/MS analysis. In kind it is ADME, organism-based. In short, it runs like this:
as §3

Series [19] deals with Rattus norvegicus. Description: Decrease in peripheral blood lymphocyte count in Wistar rat at 10 mg/kg administered via oral gavage measured after 48 hrs. In kind it is functional. Further details: scale not given: the % may be the effect or the level left. In short, it runs like this:
as §2

Sequence of Sphingosine 1-phosphate receptor 3 (Q99500 whole entry): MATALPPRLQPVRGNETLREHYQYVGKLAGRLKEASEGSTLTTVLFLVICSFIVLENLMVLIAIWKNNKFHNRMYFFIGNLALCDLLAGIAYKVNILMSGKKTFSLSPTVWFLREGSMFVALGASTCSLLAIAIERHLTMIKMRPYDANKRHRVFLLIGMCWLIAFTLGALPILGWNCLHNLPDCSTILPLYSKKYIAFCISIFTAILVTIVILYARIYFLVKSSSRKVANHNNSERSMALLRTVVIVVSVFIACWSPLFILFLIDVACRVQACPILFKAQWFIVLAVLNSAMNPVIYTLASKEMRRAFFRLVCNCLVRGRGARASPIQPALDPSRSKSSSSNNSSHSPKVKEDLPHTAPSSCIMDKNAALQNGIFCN
Sequence of Sphingosine 1-phosphate receptor 1 (P21453 whole entry): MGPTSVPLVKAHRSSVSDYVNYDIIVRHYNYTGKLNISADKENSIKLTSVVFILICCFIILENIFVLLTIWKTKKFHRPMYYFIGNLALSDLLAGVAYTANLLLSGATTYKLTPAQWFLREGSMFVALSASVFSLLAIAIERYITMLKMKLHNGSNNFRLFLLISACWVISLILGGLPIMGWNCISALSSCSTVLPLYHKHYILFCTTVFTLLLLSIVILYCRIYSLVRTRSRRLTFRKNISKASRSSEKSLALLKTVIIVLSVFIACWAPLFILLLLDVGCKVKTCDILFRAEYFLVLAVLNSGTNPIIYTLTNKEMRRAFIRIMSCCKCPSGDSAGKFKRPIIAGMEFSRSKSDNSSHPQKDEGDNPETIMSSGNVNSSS

The term EC50 denotes the concentration that produces a half-maximal response. Regarding `CCc1cc(-c2noc(-c3cc(C)nc(OC(C)C)c3)n2)cc(C)c1OC[C@@H](O)CNC(=O)CO`, the Time in the series with Rattus norvegicus [1] stood at 96 h. Moreover, the EC50 in series [2] was found to be 0.2 nM; in series [3], 95 nM. For the same compound, the Activity was determined as 66% in the series with Rattus norvegicus [4]; 67% in the series on Rattus norvegicus [5]; 74% in the series on Rattus norvegicus [6]; 70% in the series with Rattus norvegicus [7]; 28% in the series with Rattus norvegicus [8].
`CCc1cc(-c2noc(-c3cc(OC)nc(C4CCC4)c3)n2)cc(C)c1OC[C@@H](O)CNC(=O)CO` came in with a Time in the series on Rattus norvegicus [1] of 24 h. Besides, the results for the EC50 in series [2] and in [3] were 0.3 nM and 22 nM, respectively. Moreover, the values for the Activity with Rattus norvegicus [4], in the series with Rattus norvegicus [5] and in the series on Rattus norvegicus [6] were 56%, 61% and 61%, respectively. In the series with Rattus norvegicus [9], the outcome was Active.
A word on the half-life: it is how long it takes for the measured level to halve. In the series with Rattus norvegicus [1], `CCc1cc(-c2noc(-c3cc(OC)nc(C(CC)CC)c3)n2)cc(C)c1OC[C@@H](O)CNC(=O)CO` showed a Time of 6 h. Moreover, in series [10], the half-life is 540 min. The Ratio was 0.05 in series [11] and 0.9 in series [12]. The results for the EC50 in [2] and in series [3] were 0.4 nM and 96 nM, respectively. For the same compound, the values for the Activity in the series on Rattus norvegicus [4], in the series with Rattus norvegicus [5] and in the series with Rattus norvegicus [6] were 59%, 59% and 36%, respectively. Further, the outcome in the series on Rattus norvegicus [9] was Active. The compound also registered a concentration at 3 h in series [13] of 750 nM. This compound also displayed a concentration at 6 h in series [14] of 470 nM. In series [15], this compound showed a concentration at 24 h of 46 nM. In [16], the concentration at 72 h was less than 3 nM.
As for `CCc1cc(-c2noc(-c3cc(C)nc(OC4CCCC4)c3)n2)cc(C)c1OC[C@@H](O)CNC(=O)CO`, the Time with Rattus norvegicus [1] was 24 h. This compound had a half-life in series [10] of 780 min. Also, the Ratio in series [11] is 0.12; in series [12], 7.5. Also, the values for the EC50 in series [2] and in series [3] were 1 nM and 190 nM, respectively. Further, the Activity in the series on Rattus norvegicus [4] is on record as 69%; in the series on Rattus norvegicus [5], 66%; in the series with Rattus norvegicus [6], 74%; in the series with Rattus norvegicus [9], 43%. The same compound had a concentration at 3 h in series [13] of 2200 nM. The concentration at 6 h in [14] came out at 2040 nM. The concentration at 24 h in series [15] came to 790 nM. This compound also gave a concentration at 72 h in series [16] of 67 nM.
In turn, `CCc1cc(-c2noc(-c3cc(C)nc(OC4CCC4)c3)n2)cc(C)c1OC[C@@H](O)CNC(=O)CO` displayed a Time in the series on Rattus norvegicus [1] of 96 h. Also, the figures for the EC50 in series [2] and in series [3] were 0.3 nM and 110 nM, respectively. The Activity in the series with Rattus norvegicus [4] is on record as 66%; in the series on Rattus norvegicus [5], 62%; with Rattus norvegicus [6], 72%; with Rattus norvegicus [7], 62%; in the series with Rattus norvegicus [8], 21%.
As for `CCc1cc(-c2noc(-c3cc(OC)nc(C4CCCC4)c3)n2)cc(C)c1OC[C@@H](O)CNC(=O)CO`, the concentration at 144 h in series [17] worked out at 12 nM. For the same compound, the Time in the series with Rattus norvegicus [1] was determined as 24 h. Also, in [10], the half-life was 1080 min. Also, the Ratio turned out to be 0.09 in series [11] and 2.3 in series [12]. In addition, in [3], the EC50 was 71 nM. In addition, the Activity was found to be 62% in the series with Rattus norvegicus [4]; 65% with Rattus norvegicus [5]; 70% in the series on Rattus norvegicus [6]; 50% in the series on Rattus norvegicus [7]; 20% in the series with Rattus norvegicus [8]. In addition, in series [13], the concentration at 3 h amounted to 2050 nM. This compound had a concentration at 6 h in series [14] of 1860 nM. Further, in series [15], the concentration at 24 h came to 1070 nM. Also, the concentration at 96 h in series [18] came to 68 nM.
As for `CCc1cc(-c2noc(-c3cc(CC(C)C)nc(OC)c3)n2)cc(C)c1OC[C@@H](O)CNC(=O)CO`, the Time in the series on Rattus norvegicus [1] came out at 48 h. Also, the EC50 is 0.3 nM in [2] and 27 nM in series [3]. The Activity with Rattus norvegicus [4] amounted to 57%; in the series on Rattus norvegicus [5], 59%; in the series with Rattus norvegicus [6], 66%; in the series with Rattus norvegicus [19], 59%.
